According to PMC4232467 (Nature chemical biology, 2014):
In brackets after ≈: the same amount, converted by molar mass.

Columns and labels:
Assay in all cases: Susceptibility testing
Format in all cases: cell-based
[1] = system: Escherichia coli (TEM-3) ESBL producer; conditions: read-out: Minimum inhibitory concentrations (MICs; μg/mL) Escherichia coli (TEM-3)
Procedure, shortened: (§1)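 Broth susceptibility testing of clinical isolates resistant to third-generation cephalosporins, run and read per CLSI guidelines. […] Compounds were dissolved in DMSO and diluted into Mueller Hinton medium, with DMSO kept below 5%. Values are the average of three independent experiments.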

[2] = system: Citrobacter freundii (AmpC overproducer); conditions: read-out: Minimum inhibitory concentrations (MICs; μg/mL) Citrobacter freundii
Procedure, shortened: as §1

[3] = system: Escherichia coli (CTX-M-14) ESBL producer; conditions: read-out: Minimum inhibitory concentrations (MICs; μg/mL) Escherichia coli (CTX-M-14)
Procedure, shortened: as §1

[4] = system: Enterobacter cloacae (AmpC overproducer); conditions: read-out: Minimum inhibitory concentrations (MICs; μg/mL) Enterobacter cloacae
Procedure, shortened: as §1

## CO/N=C(\C(=O)N[C@@H]1C(=O)N2C(C(=O)O)=C(COC(C)=O)CS[C@H]12)c1csc(N)n1 [Cefotaxime, cefotaxime]
[1]
  MIC: 8 µg/mL (≈ 17.6 µM)
[2]
  MIC: 16 µg/mL (≈ 35.1 µM)
[3]
  MIC: 256 µg/mL (≈ 562 µM)
[4]
  MIC: 64 µg/mL (≈ 141 µM)
